Laboratory results published in PMC6930338 (Journal of autoimmunity, 2019).
Where a chain is given by its changes, count along the chain named. pIC50: −log10 of the molar value. Where no end group is shown, it is not given here.

Tests used:
HLA-DRB1*03:04/ *03:07 = HLA-DRB1*03:04/ *03:07 (Homo sapiens, UniProt P01903+P01911, A100K/A102G/A103R/A169T/F55Y/I96L/K41T/L162R/M171V/P40S/Q125H/Q178H/Q39Y/R42S/T106N/T262R/W38E/Y61H); assay: In vitro competitive peptide binding to purified MHC class II
HLA-DRB1*04:01-*04:13 = HLA-DRB1*04:01-*04:13 (Homo sapiens, UniProt P01903+P01911, A100K/A169T/F76Y/I96L/K127E/L162R/M171V/N62H/P40V/Q125Y/R42H/S133A/S149N/S66Y/V115G/V209L/W38E); assay: as above
[1] = target: HLA-DRB5*01:01/ *01:02/ *02:02 (Homo sapiens, UniProt P01903+Q30154); assay: as above
[2] = target: T1, HLA-DPA1*01:03/ HLA-DPB1*04:02 (Homo sapiens, UniProt P04440+P20036, A65V/A84D/A85E/L207M); assay: as above
T1 sequence (P20036 29-260): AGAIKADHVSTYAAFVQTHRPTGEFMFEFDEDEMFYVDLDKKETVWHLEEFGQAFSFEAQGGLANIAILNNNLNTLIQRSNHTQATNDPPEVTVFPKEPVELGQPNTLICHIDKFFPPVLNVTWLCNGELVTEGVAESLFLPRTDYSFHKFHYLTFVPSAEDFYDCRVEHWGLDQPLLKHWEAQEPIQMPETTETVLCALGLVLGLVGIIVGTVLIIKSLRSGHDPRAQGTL
T1 sequence (P04440 30-258 A65V/A84D/A85E): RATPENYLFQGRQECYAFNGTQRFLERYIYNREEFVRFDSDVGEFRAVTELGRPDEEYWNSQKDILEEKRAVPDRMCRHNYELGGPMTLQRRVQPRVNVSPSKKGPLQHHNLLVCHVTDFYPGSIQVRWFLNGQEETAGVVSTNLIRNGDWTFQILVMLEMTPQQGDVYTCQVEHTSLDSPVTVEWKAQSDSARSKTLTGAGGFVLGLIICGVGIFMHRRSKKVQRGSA

[3] = target: T2, HLA-DPA1*01:03/ HLA-DPB1*04:01 (Homo sapiens, UniProt P04440+P20036); assay: In vitro competitive peptide binding to purified MHC class II
T2 sequence (P20036 29-260): T1 sequence (P20036 29-260)
T2 sequence (P04440 30-258): T1 sequence (P04440 30-258 A65V/A84D/A85E) with V36A, D55A, E56A
In short: (§1)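 Candidate MPO peptides were picked by IEDB in silico prediction and then tested in vitro. Each peptide's inhibition of binding of a high-affinity radiolabeled peptide to purified HLA-DPB1*04:01 or HLA-DRB4*01:01 class II molecules was measured.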

HLA-DRB4*01:01/ *01:03 = HLA-DRB4*01:01/ *01:03 (Homo sapiens, UniProt P01903+P13762, G164S); assay: as above
In short: as §1

[4] = Peptide solubility noted during ELISA optimization; assay type: physicochemical; settings: qualitative; follow-up testing and optimization of ELISA

Molecule | pIC50 (HLA-DRB1*03:04/ *03:07) | pIC50 (HLA-DRB1*04:01-*04:13) | pIC50 [1] | pIC50 [2] | pIC50 [3] | pIC50 (HLA-DRB4*01:01/ *01:03) | Solubility compared with MPO447–459 [4]
CC[C@H](C)[C@H](NC(=O)[C@H](CCCNC(=N)N)NC(=O)[C@@H]1CCCN1)C(=O)N[C@@H](C)C(=O)N[C@@H](CC(N)=O)C(=O)N[C@H](C(=O)N[C@@H](Cc1ccccc1)C(=O)N[C@H](C(=O)N[C@@H](CC(N)=O)C(=O)N[C@@H](C)C(=O)N[C@@H](Cc1ccccc1)C(=O)N[C@@H](CCCNC(=N)N)C(=O)N[C@@H](Cc1ccc(O)cc1)C(=O)NCC(=O)N[C@@H](Cc1c[nH]cn1)C(=O)O)[C@@H](C)O)C(C)C [MPO488–502] | 5.53 | 8.70 | 8.30 | 5.87 | 5.25 | 6.14 | –
DQERSLMFMQWGQLL [MPO245–259] | 4.15 | 5.38 | 5.93 | 6.04 | 5.96 | 6.42 | –
GEKLYQEARKIVGAM [MPO413–427, reference compound] | 4.51 | 6.03 | 5.84 | 4.71 | 4.27 | 5.03 | –
PILRGLMATPAKLNR [MPO545–559] | 4.48 | 8.10 | 7.54 | 5.61 | 4.92 | 7.17 | –
PVAATRTAVRAADYL [MPO105–119] | 4.84 | 6.36 | 6.49 | 5.21 | 5.15 | 6.06 | –

These reach a higher pIC50 [3]. Values come first.

pIC50 (HLA-DRB1*03:04/ *03:07) | pIC50 (HLA-DRB1*04:01-*04:13) | pIC50 [1] | pIC50 [2] | pIC50 [3] | pIC50 (HLA-DRB4*01:01/ *01:03) | Solubility compared with MPO447–459 [4] | Molecule
– | – | – | – | 7.42 | 7.77 | – | IKAVRIYIGDVMRQT [MPO447–461scramble, reference compound]
4.96 | 7.80 | 7.09 | 6.08 | 6.39 | 6.66 | – | MPELTSMHTLLLREH [MPO409–423]
– | – | – | – | 5.98 | 6.60 | – | PRWDGERLYQEARKIVGAMV [MPO435–454]
4.86 | 7.34 | 5.92 | 7.13 | 7.01 | 6.62 | improved solubility | RKIVGAMVQIITYRD [MPO447–461]
